From ChEMBL document CHEMBL1131469, “Novel non-peptide fibrinogen receptor antagonists. 1. Synthesis and glycoprotein IIb-IIIa antagonistic activities of 1,3,4-trisubstituted 2-oxopiperazine derivatives incorporating side-chain functions of the RGDF peptide” (J Med Chem, 1998) come the findings set out here.

pIC50: −log10 of the molar value. Peptide text beside a SMILES is read from it.

Chain of Integrin alpha-IIb/beta-3 (P05106 27-788 limits assumed): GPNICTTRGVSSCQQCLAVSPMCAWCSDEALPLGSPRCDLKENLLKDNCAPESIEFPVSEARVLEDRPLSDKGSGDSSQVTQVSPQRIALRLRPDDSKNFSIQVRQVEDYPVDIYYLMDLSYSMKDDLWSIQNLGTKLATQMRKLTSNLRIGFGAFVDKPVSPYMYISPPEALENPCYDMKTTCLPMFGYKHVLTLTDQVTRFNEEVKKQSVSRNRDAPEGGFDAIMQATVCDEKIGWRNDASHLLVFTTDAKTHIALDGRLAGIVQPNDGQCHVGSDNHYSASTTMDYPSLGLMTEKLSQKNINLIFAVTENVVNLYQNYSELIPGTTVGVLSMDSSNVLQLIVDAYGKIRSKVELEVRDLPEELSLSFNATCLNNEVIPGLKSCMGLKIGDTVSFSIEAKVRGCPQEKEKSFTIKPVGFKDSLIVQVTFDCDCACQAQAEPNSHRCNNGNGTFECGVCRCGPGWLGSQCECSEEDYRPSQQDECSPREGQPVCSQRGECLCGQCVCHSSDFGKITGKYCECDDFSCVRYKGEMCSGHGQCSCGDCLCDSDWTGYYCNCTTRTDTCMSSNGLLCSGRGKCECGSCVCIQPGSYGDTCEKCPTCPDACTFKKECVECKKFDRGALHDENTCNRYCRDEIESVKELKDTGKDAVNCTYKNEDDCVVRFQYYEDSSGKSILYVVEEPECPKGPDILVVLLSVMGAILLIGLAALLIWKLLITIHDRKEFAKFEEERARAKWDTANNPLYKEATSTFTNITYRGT
Chain of Integrin alpha-IIb/beta-3 (P08514 32-887 limits assumed): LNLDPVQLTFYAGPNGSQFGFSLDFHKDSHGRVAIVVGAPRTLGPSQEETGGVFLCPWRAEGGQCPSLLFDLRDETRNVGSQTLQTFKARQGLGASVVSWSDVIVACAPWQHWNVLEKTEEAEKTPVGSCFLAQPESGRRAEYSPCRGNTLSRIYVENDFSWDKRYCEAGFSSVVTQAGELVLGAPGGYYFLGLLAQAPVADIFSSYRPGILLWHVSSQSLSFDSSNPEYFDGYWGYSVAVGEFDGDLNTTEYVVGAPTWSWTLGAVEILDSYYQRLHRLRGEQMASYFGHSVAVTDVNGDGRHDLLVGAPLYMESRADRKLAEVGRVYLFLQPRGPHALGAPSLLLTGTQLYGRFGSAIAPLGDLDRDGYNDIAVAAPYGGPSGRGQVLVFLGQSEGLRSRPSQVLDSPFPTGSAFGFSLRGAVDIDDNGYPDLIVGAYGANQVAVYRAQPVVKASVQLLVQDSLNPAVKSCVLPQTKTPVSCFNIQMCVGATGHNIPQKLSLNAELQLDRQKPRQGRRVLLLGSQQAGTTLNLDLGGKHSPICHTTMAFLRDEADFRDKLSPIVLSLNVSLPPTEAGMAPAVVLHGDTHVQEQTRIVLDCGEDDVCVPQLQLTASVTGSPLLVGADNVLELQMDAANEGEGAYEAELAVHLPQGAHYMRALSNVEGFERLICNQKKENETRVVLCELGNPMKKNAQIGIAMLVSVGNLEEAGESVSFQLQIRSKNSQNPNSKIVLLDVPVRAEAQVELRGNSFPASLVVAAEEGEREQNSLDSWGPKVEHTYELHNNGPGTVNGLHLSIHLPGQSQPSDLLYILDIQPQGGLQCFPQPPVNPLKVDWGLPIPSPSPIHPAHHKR
Chain of Integrin alpha-IIb/beta-3 (P08514 891-1039 limits assumed): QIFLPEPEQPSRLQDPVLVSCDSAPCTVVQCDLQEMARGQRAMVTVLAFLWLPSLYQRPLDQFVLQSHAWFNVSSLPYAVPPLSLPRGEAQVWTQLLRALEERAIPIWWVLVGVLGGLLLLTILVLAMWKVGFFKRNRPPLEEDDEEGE

In this assay the target is Integrin alpha-IIb/beta-3 (Homo sapiens, UniProt P05106+P08514). The assay is described as follows: Ability to inhibit binding of biotin-labeled human fibrinogen to immobilized fibrinogen receptor purified from human erythroleukemia (HEL) cells. The gist of the method:
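Purified GP IIb-IIIa (1 μg/mL, pH 7.4 Tris/NaCl/CaCl2 buffer) coated overnight at 4 °C, blocked with 3.5% BSA 2 h at 30 °C. Wells then incubated with 1 nM biotinylated fibrinogen plus graded compound concentrations, 3 h at 30 °C. IC50 from dose–response curves.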
Molecule `N=C(N)c1ccc(C(=O)NCC(=O)N2CCN(CC(=O)O)C(=O)[C@@H]2CCC(=O)O)cc1` showed a negative logarithm of the IC50 (pIC50) of 9.68.

Turning to `N=C(N)c1cccc(C(=O)NCC(=O)N2CCN(CC(=O)O)C(=O)[C@@H]2CC(=O)O)c1`, the negative-log IC50 (pIC50) was 6.89.

The molecule `N=C(N)c1ccc(C(=O)NCC(=O)N2CCN(CC(=O)O)C(=O)[C@@H]2Cc2ccccc2)cc1` had a pIC50 of 8.71.

On to `COC(=O)C[C@@H]1C(=O)N(CC(=O)O)CCN1C(=O)CNC(=O)c1ccc(C(=N)N)cc1`, for which the pIC50 was 7.79.

In the case of `N=C(N)c1ccc(C(=O)NCC(=O)N2CCN(CC(N)=O)C(=O)[C@@H]2CC(=O)O)cc1`, the negative-log IC50 (pIC50) was 6.48.

Regarding `N=C(N)c1ccc(C(=O)NCC(=O)N2CCN(CCC(=O)O)C(=O)[C@@H]2CC(=O)O)cc1`, the negative-log IC50 (pIC50) is 7.20.

In turn, `COC(=O)CC[C@H]1C(=O)N(CC(=O)O)CCN1C(=O)CNC(=O)c1ccc(C(=N)N)cc1` showed a pIC50 of 9.54.

In turn, `N=C(N)NCC1CCC(C(=O)NCC(=O)N2CCN(CC(=O)O)C(=O)[C@@H]2CC(=O)O)CC1` (stereo not given in full) showed a pIC50 of 7.70.

With `CN(C)C(N)=Nc1ccc(C(=O)NCC(=O)N2CCN(CC(=O)O)C(=O)[C@@H]2CC(=O)O)cc1`, the pIC50 is 6.68.

For the molecule `N=C(N)NCCC[C@H](N)C(=O)NCC(=O)N[C@@H](CC(=O)O)C(=O)N[C@@H](Cc1ccccc1)C(=O)O` (H-RGDF-OH), the pIC50 is 6.96.
